Results on one compound are retold here after ChEMBL document CHEMBL3997800, “Discovery of Multitarget Agents Active as Broad-Spectrum Antivirals and Correctors of Cystic Fibrosis Transmembrane Conductance Regulator for Associated Pulmonary Diseases” (J Med Chem, 2017).

Some results are limits rather than exact numbers.

The test system of data set [1] is Enterovirus A71. Nature of the data set: Antiviral activity against Enterovirus 71 TW/70902/08 clinical isolates incubated for 2 to 3 days. The note with it: Enterovirus A. The class given is functional.
Data set [2] deals with Enterovirus A71. The experiment in a line: Antiviral activity against Enterovirus 71 TW/96016/08 clinical isolates incubated for 2 to 3 days. The data set is classed as functional. The note with it: Enterovirus A.
Data set [3] deals with Poliovirus 1. The experiment in a line: Antiviral activity against Poliovirus 1 after 2 to 3 days by cell based MTS assay. The data set is classed as functional. The note with it: Enterovirus C. In a few lines:
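Vero cells seeded at 20 000/well in MEM with 2% FCS. Three 8-step 1:5 dilution series from 100 μM, then virus, then cells; 2–3 days until maximal CPE. Read-out: 5% MTS for 1.5 h at 37°C, absorbance at 498 nm, expressed as % of untreated controls. EC50 taken as the median of 3 dose-response curves.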
In general terms: Tetrazolium dyes change colour on reduction, which living cells bring about.

Data set [4] in a line: Inhibition of full length recombinant His6-tagged PI4K3alpha (unknown origin) expressed in Sf9 insect cells assessed as residual activity at 100 uM using PI : PS as substrate in presence of [gamma-33P]-ATP by scintillation counting method relative to control. The note with it: Homo sapiens.
Data set [5] concerns Enterovirus A71. Nature of the data set: Antiviral activity against Enterovirus 71 TW/2429/04 clinical isolates incubated for 2 to 3 days. The conditions noted are these: Enterovirus A. The class given is functional.
In data set [6] the test system is Enterovirus A71. The experiment in a line: Antiviral activity against Enterovirus 71 TW/1956/05 clinical isolates incubated for 2 to 3 days. The class given is functional. The conditions noted are these: Enterovirus A.
Data set [7] concerns Enterovirus A71. The experiment in a line: Antiviral activity against Enterovirus 71 infected in RD cells assessed as reduction in virus-induced cytopathic effect incubated for 2 to 3 days. The note with it: Enterovirus A, RD; read-out: EC50. The data set is classed as functional, cell-based. The method in brief: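 RD cells seeded at 20 000/well in MEM with 2% FCS and infected with EV71. Three 8-step 1:5 dilution series from 100 μM. Incubated 2-3 days until maximal CPE, then scored for CPE reduction. EC50 is the median of three dose-response curves.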

Data set [8] in a line: Cytotoxicity against human RD cells after 2 to 3 days by MTS method. The data set is classed as cell-based. The method in brief: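 Uninfected RD cells, 20 000/well in 2% FCS medium, run in parallel with the antiviral assay. Three 8-step 1:5 dilution series from 100 μM, 2-3 days. Read-out by 5% MTS, 1.5 h at 37 °C, absorbance 498 nm, as % of untreated controls. CC50 is the 50% metabolic activity point, median of 3 curves.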

Data set [9] is described as follows: Cytotoxicity against human RD cells assessed as change in cell morphology by microscopic method. The class given is cell-based. The method in brief:
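Uninfected, compound-treated RD cells were inspected by microscope. CC50 was taken from microscopically detectable alteration of cell morphology.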

The nature of data set [10]: Selectivity index, ratio of CC50 for human RD cells assessed as change in cell morphology to EC50 for Enterovirus 71. The note with it: read-out: Ratio CC50/EC50. The data set is classed as toxicity. In a few lines:
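SI is CC50/EC50. CC50 is from microscopically detected morphology change in uninfected RD cells and EC50 from the EV71 CPE-reduction assay in RD cells.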

The subject of data set [11] is Coxsackievirus B3. The experiment in a line: Antiviral activity against Coxsackievirus B3 after 2 to 3 days by cell based MTS assay. The class given is functional. The note with it: Enterovirus B.
For data set [12], the system named is Echovirus E11. Nature of the data set: Antiviral activity against Echovirus 11 after 2 to 3 days. The data set is classed as functional. The conditions noted are these: Enterovirus B.
In data set [13] the test system is rhinovirus B14. The experiment in a line: Antiviral activity against Rhinovirus 14 after 2 to 3 days by cell based MTS assay. The class given is functional. The note with it: Rhinovirus B; read-out: EC50.
The target in data set [14] is Proto-oncogene tyrosine-protein kinase Src (Homo sapiens) (UniProt P12931). The experiment in a line: Inhibition of full-length recombinant human N-terminal GST-tagged SRC expressed in Escherichia coli assessed as residual activity at 100 uM using KVEKIGEGTYGVVYK-amide as substrate by ADP-Glo bioluminescence assay relative to control relative to control. The method in brief: (§1)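 Kinase reactions followed manufacturer's instructions with 10-50 ng enzyme, in 10 µL for 10 min at 30 °C; NP-40 or BSA added for some kinases. Compound at 100 µM. Residual activity is the mean of two independent replicates.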
Proto-oncogene tyrosine-protein kinase Src (Homo sapiens), sequence (P12931 2-536 limits assumed): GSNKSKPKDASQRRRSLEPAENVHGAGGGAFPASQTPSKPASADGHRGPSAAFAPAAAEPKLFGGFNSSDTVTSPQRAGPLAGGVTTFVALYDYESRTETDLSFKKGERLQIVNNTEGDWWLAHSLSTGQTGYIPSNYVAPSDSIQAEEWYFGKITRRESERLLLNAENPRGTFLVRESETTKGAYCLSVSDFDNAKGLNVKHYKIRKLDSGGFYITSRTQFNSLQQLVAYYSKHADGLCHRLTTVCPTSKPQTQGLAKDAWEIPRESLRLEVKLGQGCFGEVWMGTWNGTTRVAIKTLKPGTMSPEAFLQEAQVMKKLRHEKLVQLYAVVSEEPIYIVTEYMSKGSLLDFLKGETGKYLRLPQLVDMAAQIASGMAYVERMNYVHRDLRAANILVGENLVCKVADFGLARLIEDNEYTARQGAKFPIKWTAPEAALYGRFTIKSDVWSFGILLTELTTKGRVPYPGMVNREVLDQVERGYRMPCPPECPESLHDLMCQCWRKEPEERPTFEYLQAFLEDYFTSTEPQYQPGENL

Data set [15] concerns the target Glycogen synthase kinase-3 beta (Homo sapiens) (UniProt P49841). Nature of the data set: Inhibition of full-length recombinant human N-terminal GST-tagged GSK3beta expressed in baculovirus infected sf9 cells assessed as residual activity at 100 uM using YRRAAVPPSPSLSRHSSPHQ(pS)EDEEE as substrate by ADP-Glo bioluminescence assay relative to control relative to control. In a few lines:
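Kinase run per the manufacturer's instructions with 10–50 ng enzyme in 10 μL at 30 °C for 10 min. NP-40 or BSA was added for some kinases. Compound was tested at 100 μM, with activity given as % residual. Values are the mean of two independent replicates.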

For data set [16], the target named is Dual specificity tyrosine-phosphorylation-regulated kinase 1A (Homo sapiens) (UniProt Q13627). Nature of the data set: Inhibition of human DYRK1A assessed as residual activity at 100 uM by ADP-Glo bioluminescence assay relative to control relative to control. The method in brief:
as §1

Data set [17] has as its target Tyrosine-protein kinase ABL1 (Homo sapiens) (UniProt P00519). Nature of the data set: Inhibition of full length ABL (unknown origin) assessed as residual activity at 100 uM by ADP-Glo bioluminescence assay relative to control relative to control. The method in brief: as §1
In data set [18] the target is Receptor-type tyrosine-protein kinase FLT3 (Homo sapiens) (UniProt P36888). The experiment in a line: Inhibition of recombinant human N-terminal GST-tagged FLT3 (571 to 993 residues) expressed in baculovirus infected sf9 cells assessed as residual activity using myelin basic protein as substrate at 100 uM by ADP-Glo bioluminescence assay relative to control relative to control. In a few lines: as §1
Receptor-type tyrosine-protein kinase FLT3 (Homo sapiens), sequence (P36888 whole entry, the tested form may be a part): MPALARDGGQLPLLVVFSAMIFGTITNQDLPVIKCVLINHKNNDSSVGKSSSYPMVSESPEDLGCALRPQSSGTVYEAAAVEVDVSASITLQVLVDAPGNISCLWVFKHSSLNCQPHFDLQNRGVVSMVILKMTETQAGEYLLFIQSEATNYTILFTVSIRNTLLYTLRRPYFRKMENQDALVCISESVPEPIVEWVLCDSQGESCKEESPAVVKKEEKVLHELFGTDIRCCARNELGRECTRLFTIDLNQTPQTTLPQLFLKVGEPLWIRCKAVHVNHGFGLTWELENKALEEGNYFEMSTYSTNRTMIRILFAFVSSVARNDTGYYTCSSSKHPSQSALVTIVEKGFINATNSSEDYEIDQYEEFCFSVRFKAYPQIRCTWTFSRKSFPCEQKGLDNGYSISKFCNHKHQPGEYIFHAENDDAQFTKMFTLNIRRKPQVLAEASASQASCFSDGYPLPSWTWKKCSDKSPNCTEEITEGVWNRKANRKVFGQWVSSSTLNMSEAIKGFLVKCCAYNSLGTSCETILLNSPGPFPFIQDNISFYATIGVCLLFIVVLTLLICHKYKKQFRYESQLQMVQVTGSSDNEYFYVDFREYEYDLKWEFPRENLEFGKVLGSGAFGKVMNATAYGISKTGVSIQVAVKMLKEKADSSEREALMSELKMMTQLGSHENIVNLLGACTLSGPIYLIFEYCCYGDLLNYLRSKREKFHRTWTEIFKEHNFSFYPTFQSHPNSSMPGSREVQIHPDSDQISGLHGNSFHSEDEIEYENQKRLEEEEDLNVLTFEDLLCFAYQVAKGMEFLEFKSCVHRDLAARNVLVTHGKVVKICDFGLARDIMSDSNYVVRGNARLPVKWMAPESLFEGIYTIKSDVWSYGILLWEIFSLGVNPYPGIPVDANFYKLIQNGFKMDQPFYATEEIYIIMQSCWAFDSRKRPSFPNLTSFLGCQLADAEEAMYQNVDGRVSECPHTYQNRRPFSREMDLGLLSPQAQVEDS
Background: ADP-Glo turns the ADP formed in a reaction into a luminescent signal.

Data set [19] has as its target CDK2/Cyclin A2 (Homo sapiens) (UniProt P24941+P20248). Nature of the data set: Inhibition of full-length recombinant human N-terminal GST-tagged CDK2/cyclin A2 expressed in baculovirus infected sf9 cells assessed as residual activity at 100 uM using histone H1 as substrate by ADP-Glo bioluminescence assay relative to control relative to control. In a few lines: as §1

Data set [20] has as its target CDK9/cyclin T1 (Homo sapiens) (UniProt O60563+P50750). Nature of the data set: Inhibition of CDK9/cyclin T1 (unknown origin) assessed as residual activity at 100 uM by ADP-Glo bioluminescence assay relative to control relative to control. The class given is protein-complex assay. In a few lines: as §1
In data set [21] the target is CDK9/Cyclin K (Homo sapiens) (UniProt P50750+O75909). Nature of the data set: Inhibition of full-length recombinant human N-terminal GST-tagged CDK9/cyclin K expressed in baculovirus infected sf9 cells assessed as residual activity at 100 uM using KTFCGTPEYLAPEVRREPRILSEEEQEMFRDFDYIADWC as substrate by ADP-Glo bioluminescence assay relative to control relative to control. In a few lines:
as §1

The target of data set [22] is CDK6/cyclin D1 (Homo sapiens) (UniProt P24385+Q00534). The experiment in a line: Inhibition of CDK6/cyclin D1 (unknown origin) assessed as residual activity at 100 uM by ADP-Glo bioluminescence assay relative to control relative to control. The data set is classed as protein-complex assay. The method in brief: as §1
Data set [23] has as its target Serine/threonine-protein kinase pim-1 (Homo sapiens) (UniProt P11309). Nature of the data set: Inhibition of recombinant human N-terminal GST-tagged pim1 expressed in baculovirus infected sf9 cells assessed as residual activity using KRRRLASLR as substrate at 100 uM by ADP-Glo bioluminescence assay relative to control relative to control. The method in brief: as §1

One may read the EC50 as the concentration needed to bring the measured effect to its halfway point. As a reminder, the CC50 is the concentration that lowers cell viability or growth by half.

Tyrosine-protein kinase ABL1 (Homo sapiens), sequence (P00519 whole entry, the tested form may be a part): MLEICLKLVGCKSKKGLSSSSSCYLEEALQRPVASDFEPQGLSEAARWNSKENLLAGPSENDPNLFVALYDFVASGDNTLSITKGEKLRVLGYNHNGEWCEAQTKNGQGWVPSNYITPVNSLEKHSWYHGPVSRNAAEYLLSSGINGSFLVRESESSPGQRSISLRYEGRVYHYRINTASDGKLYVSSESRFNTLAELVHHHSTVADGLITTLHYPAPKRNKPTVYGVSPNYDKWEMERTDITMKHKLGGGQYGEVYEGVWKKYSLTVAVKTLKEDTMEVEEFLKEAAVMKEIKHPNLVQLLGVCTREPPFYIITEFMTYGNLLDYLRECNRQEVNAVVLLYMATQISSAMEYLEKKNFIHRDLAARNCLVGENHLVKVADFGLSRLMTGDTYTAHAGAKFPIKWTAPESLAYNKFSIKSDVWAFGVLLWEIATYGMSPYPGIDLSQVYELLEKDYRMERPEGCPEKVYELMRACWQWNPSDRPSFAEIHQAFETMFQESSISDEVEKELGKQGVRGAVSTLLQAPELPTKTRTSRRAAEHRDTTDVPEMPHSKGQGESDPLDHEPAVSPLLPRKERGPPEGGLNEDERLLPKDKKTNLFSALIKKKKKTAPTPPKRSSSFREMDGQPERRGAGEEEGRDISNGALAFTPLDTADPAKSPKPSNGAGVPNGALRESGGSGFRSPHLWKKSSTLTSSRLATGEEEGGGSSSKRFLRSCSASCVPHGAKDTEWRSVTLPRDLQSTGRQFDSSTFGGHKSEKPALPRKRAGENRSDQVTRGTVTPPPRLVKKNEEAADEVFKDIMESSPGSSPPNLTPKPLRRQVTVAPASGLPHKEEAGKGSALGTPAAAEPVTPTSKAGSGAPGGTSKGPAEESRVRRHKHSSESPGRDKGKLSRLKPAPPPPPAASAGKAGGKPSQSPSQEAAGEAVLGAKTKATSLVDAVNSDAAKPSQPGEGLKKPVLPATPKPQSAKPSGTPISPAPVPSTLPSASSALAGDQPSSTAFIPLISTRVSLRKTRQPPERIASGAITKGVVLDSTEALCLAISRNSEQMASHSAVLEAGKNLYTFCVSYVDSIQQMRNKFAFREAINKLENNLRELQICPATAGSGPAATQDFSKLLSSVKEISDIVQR
Glycogen synthase kinase-3 beta (Homo sapiens), sequence (P49841 whole entry, looked up): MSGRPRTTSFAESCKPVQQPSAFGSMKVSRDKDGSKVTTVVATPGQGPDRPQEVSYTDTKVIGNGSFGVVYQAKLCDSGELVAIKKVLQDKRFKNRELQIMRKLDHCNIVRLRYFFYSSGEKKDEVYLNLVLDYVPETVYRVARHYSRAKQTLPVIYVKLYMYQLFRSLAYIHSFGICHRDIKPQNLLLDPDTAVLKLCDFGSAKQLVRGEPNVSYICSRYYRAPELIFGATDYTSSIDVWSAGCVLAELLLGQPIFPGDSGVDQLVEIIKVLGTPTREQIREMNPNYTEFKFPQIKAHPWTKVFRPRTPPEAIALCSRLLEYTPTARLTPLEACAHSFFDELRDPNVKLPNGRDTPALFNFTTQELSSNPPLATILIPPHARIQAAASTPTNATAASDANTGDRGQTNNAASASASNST
Serine/threonine-protein kinase pim-1 (Homo sapiens), sequence (P11309 whole entry, looked up): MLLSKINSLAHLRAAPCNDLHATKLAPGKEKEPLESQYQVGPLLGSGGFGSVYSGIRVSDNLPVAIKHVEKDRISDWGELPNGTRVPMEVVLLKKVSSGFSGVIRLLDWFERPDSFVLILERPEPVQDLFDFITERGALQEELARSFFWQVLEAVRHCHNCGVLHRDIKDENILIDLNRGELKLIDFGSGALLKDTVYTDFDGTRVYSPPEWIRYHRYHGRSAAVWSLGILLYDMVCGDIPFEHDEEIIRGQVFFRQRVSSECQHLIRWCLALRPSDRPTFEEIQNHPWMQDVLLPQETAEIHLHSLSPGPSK

Consider `CC(=O)c1cccc(Nc2nc(-c3sc(NC(=O)OC(C)(C)C)nc3C)cs2)c1`, for which the EC50 is 3.58 µM in [1]; 21 µM in data set [2]; 13.3 µM in data set [3]; 1.17 µM in [5]; below 1.39 µM in data set [6]; 1.42 µM in data set [7]. In addition, the EC50 in [11] is 2.74 µM; in data set [12] it was 2.93 µM; in data set [13], above 232 µM. Further, the Activity was 69% in [4]; 32% in [14]; 79% in data set [15]; 88% in data set [16]; 53% in [17]; 59% in [18]. Further, the Activity is 62% in data set [19]; 57% in [20]; 49% in [21]; 25% in [22]; 70% in data set [23]. Besides, the half-maximal cytotoxic concentration (CC50) in data set [8] stood at 42.3 µM; in data set [9], 101 µM. Further, in data set [10], the selectivity ratio amounted to 71.1.
